A value given as a limit tells only on which side of the number the result lay.

The IC50 is the concentration at which inhibition is half-maximal. For orientation: Papp A→B means how fast a substance crosses the layer from the apical side. A word on the Papp B→A: it is the apparent permeability from the basolateral to the apical side of a cell layer. As usually defined, the efflux ratio is a quotient of directional permeabilities that is used to spot active efflux.

Data set [1] deals with Phosphatidylinositol 4,5-bisphosphate 3-kinase catalytic subunit alpha isoform (Homo sapiens, UniProt P42336). Description: Inhibition of PI3Kalpha (unknown origin) using PIP2/PS as substrate after 1 hr by luciferase-based luminescence assay.
Data set [2] has as its target Serine/threonine-protein kinase mTOR (Homo sapiens, UniProt P42345). The data set is described as follows: Inhibition of mTOR (unknown origin) using GFP-4E-BP1 as substrate after 1 hr by TR-FRET assay.
Data set [3] is filed under the species Homo sapiens. The data set is described as follows: Selectivity ratio of IC50 for mTOR (unknown origin) to IC50 for PI3Kalpha (unknown origin).
The target of data set [4] is Phosphatidylinositol 4,5-bisphosphate 3-kinase catalytic subunit beta isoform (Homo sapiens, UniProt P42338). The data set is described as follows: Inhibition of PI3Kbeta (unknown origin) using PIP2/PS as substrate after 1 hr by luciferase-based luminescence assay.
The target in data set [5] is T1, Phosphatidylinositol 4,5-bisphosphate 3-kinase catalytic subunit delta isoform (Homo sapiens, UniProt O00329).
T1 sequence (O00329 whole entry): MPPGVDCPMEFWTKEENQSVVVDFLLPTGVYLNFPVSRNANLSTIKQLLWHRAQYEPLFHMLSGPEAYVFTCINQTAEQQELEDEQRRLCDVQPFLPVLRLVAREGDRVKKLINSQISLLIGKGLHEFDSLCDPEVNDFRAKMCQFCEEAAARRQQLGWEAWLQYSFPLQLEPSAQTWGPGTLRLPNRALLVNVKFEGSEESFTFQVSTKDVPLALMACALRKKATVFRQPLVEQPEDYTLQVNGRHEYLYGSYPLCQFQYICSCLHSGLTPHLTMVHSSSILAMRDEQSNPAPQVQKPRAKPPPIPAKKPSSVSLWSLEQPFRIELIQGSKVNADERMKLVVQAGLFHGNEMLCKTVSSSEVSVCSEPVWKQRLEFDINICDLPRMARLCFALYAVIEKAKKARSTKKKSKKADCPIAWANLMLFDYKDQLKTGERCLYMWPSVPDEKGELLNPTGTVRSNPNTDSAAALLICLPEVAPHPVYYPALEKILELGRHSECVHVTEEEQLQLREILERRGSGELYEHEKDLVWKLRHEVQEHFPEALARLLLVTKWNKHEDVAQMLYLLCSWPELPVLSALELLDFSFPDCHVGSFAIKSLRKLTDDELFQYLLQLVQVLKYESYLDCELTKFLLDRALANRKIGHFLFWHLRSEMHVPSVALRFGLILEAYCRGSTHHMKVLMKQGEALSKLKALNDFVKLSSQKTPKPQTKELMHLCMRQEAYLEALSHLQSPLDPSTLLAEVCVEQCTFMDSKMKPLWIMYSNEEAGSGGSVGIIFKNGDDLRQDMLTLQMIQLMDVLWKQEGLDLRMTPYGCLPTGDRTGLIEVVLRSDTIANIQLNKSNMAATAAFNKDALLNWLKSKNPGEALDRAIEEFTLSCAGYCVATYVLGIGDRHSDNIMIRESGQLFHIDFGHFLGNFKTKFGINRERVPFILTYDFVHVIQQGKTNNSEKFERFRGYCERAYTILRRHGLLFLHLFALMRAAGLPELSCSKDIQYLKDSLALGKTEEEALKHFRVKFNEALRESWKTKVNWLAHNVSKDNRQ
Description: Inhibition of PI3Kdelta (unknown origin) using PIP2/PS as substrate after 1 hr by luciferase-based luminescence assay.

Data set [6] deals with Phosphatidylinositol 4,5-bisphosphate 3-kinase catalytic subunit gamma isoform (Homo sapiens, UniProt P48736). The data set is described as follows: Inhibition of PI3Kgamma (unknown origin) using PIP2/PS as substrate after 1 hr by luciferase-based luminescence assay.
Data set [7] is described as follows: Permeability of the compound after 5 hrs by PAMPA. The conditions noted are these: read-out: permeability. The format is physicochemical. (In PAMPA a lipid-coated filter parts donor from acceptor wells.)
A short description of data set [8]: Apparent permeability across apical to basolateral side in human Caco2 cells at 10 uM after 1.5 hrs by LC/MS/MS analysis. The format is ADME, cell-based. The conditions noted are these: Caco-2. A general note: Caco-2 monolayers are a common model of the intestinal barrier.
The nature of data set [9]: Apparent permeability across basolateral to apical side in human Caco2 cells at 10 uM after 1.5 hrs by LC/MS/MS analysis. The format is ADME, cell-based. The settings on record: Caco-2.
The nature of data set [10]: Efflux ratio of apparent permeability across basolateral to apical side over apical to basolateral side in human Caco2 cells. The conditions noted are these: Caco-2. The format is ADME, cell-based.
In data set [11] the test system is U-87 MG. Description: Cytotoxicity against human U87MG cells harboring PTEN deletion mutant assessed as growth inhibition after 4 days by CellTiter-Glo luminescent cell viability assay. The class given is functional, cell-based, U-87MG ATCC. The settings on record: 96 h. The essentials:
(§1)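 Proliferation panel of human cancer lines carrying either a PIK3CA mutation or a PTEN deletion, with A549 as the one line carrying neither. Growth inhibition is reported as IC50.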
(In ATP-based viability assays light output follows the ATP content of the culture.)

Data set [12] concerns T47D. Description: Cytotoxicity against human T47D cells harboring PIK3CA mutant assessed as growth inhibition after 4 days by CellTiter-Glo luminescent cell viability assay. The settings on record: 96 h. The class given is functional, cell-based. The essentials: as §1
Data set [13] deals with SK-OV-3. The data set is described as follows: Cytotoxicity against human SKOV3 cells harboring PIK3CA mutant assessed as growth inhibition after 4 days by CellTiter-Glo luminescent cell viability assay. The settings on record: SK-OV-3, 96 h. The format is functional, cell-based. The method in brief: as §1
Data set [14] deals with NCI-H1975. Description: Cytotoxicity against human NCI-H1975 cells harboring PIK3CA mutant assessed as growth inhibition after 4 days by CellTiter-Glo luminescent cell viability assay. The settings on record: NCI-H1975, 96 h. The class given is functional, cell-based. The method in brief:
as §1

Data set [15] is described as follows: Cytotoxicity against human H460 cells harboring PIK3CA mutant assessed as growth inhibition after 4 days by CellTiter-Glo luminescent cell viability assay. The class given is functional, cell-based. The conditions noted are these: NCI-H460, 96 h. The essentials: as §1
Data set [16] relates to A549. The data set is described as follows: Cytotoxicity against PTEN deletion mutant/PIK3CA mutant-deficient human A549 cells assessed as growth inhibition after 4 days by CellTiter-Glo luminescent cell viability assay. The format is functional, cell-based. The conditions noted are these: A549, 96 h. The method in brief: as §1
Data set [17] in a line: Inhibition of PI3K in human T47D cells assessed as inhibition of AKT phosphorylation at Ser 473 after 4 hrs by Western blot analysis. The format is cell-based.

Phosphatidylinositol 4,5-bisphosphate 3-kinase catalytic subunit alpha isoform, sequence (P42336 whole entry, canonical isoform): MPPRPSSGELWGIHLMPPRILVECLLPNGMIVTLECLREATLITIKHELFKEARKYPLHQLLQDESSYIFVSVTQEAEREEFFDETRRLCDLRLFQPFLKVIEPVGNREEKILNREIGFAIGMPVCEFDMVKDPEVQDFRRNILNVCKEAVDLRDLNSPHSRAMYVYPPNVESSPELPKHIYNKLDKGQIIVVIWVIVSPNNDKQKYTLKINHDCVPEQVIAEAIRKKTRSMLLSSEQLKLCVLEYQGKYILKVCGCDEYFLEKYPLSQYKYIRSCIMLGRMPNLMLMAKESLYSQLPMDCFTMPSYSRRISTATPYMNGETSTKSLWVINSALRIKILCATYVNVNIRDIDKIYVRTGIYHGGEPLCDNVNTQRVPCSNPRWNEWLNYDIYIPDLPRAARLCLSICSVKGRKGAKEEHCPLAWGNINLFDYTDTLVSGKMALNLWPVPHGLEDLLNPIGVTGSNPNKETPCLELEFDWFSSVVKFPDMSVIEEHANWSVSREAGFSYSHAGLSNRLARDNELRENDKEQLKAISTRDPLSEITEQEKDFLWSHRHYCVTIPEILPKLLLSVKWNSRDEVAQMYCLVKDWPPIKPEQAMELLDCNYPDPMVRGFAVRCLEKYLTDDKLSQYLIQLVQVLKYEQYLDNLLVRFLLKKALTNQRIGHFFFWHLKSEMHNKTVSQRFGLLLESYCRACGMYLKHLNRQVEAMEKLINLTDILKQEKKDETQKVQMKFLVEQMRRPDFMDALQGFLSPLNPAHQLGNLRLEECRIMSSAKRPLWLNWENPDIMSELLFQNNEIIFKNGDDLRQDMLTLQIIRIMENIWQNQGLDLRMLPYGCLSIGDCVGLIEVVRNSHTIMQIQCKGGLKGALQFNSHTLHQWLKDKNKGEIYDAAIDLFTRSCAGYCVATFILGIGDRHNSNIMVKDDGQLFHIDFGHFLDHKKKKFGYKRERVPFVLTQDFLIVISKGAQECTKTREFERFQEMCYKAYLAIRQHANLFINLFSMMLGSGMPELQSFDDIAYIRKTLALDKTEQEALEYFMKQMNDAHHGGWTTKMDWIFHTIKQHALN
Phosphatidylinositol 4,5-bisphosphate 3-kinase catalytic subunit gamma isoform, sequence (P48736 whole entry, canonical isoform): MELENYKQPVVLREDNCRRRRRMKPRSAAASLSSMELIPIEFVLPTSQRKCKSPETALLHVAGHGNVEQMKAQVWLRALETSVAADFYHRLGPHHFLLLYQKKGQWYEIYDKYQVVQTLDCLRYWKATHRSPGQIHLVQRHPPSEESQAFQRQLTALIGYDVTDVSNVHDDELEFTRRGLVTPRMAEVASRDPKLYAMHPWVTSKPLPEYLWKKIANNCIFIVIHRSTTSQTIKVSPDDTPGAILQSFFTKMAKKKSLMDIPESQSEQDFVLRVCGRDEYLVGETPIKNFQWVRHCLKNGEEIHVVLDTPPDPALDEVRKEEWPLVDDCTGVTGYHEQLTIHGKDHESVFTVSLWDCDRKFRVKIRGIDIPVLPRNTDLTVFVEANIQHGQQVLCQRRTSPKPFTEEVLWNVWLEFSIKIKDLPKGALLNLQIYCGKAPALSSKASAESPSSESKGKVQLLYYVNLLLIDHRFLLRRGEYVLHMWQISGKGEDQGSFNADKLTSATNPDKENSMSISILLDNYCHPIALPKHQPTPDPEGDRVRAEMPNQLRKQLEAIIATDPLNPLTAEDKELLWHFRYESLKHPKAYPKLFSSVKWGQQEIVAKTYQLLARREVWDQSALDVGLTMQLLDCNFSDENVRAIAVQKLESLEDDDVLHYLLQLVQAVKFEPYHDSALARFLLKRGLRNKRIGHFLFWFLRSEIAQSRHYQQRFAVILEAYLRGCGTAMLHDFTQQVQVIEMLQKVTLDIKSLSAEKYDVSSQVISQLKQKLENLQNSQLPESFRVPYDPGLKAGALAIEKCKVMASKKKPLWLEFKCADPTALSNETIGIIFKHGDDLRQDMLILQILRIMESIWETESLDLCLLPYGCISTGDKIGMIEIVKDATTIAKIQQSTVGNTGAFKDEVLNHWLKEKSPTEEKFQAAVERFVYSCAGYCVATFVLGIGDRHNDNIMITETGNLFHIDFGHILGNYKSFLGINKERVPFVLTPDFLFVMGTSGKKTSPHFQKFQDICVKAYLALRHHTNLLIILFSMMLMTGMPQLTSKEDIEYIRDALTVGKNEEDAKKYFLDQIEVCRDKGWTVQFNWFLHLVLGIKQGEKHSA
Phosphatidylinositol 4,5-bisphosphate 3-kinase catalytic subunit beta isoform, sequence (P42338 whole entry, canonical isoform): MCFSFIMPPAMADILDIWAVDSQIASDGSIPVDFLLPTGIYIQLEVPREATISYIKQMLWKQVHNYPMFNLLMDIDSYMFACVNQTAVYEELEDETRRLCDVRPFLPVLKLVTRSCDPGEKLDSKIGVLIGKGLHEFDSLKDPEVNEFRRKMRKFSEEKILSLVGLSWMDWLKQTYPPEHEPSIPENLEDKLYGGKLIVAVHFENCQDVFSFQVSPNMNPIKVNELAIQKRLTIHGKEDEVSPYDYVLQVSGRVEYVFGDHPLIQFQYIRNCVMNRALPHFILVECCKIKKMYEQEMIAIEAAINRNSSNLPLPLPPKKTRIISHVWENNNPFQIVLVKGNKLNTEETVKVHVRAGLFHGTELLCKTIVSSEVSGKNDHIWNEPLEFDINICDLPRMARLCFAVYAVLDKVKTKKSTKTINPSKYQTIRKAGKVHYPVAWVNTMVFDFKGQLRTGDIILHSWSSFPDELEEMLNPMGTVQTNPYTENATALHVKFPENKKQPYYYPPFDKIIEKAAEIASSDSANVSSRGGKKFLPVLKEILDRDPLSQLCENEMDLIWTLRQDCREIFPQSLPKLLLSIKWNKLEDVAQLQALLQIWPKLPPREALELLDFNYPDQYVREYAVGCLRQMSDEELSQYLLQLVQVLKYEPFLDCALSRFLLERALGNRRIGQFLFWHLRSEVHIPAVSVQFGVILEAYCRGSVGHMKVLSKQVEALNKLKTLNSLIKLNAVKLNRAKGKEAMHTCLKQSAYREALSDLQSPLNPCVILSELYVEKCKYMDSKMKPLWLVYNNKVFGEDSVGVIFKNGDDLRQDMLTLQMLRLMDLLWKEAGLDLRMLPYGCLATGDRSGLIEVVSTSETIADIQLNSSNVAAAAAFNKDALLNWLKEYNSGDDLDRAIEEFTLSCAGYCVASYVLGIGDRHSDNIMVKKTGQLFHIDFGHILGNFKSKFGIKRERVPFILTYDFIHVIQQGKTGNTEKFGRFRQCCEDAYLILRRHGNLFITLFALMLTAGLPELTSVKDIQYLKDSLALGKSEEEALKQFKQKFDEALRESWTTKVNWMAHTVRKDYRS

With `O=S(=O)(Nc1cc(-c2cc3c(-c4ccncc4)ncnc3s2)cnc1Cl)c1ccc(F)cc1F`, the IC50 in data set [1] amounted to 0.23 nM; in data set [2] it was 53.6 nM; in data set [4] it was 3.6 nM; in data set [5], 3.1 nM; in data set [6], 10.2 nM; in data set [11], 4430 nM. In addition, the IC50 is 1520 nM in [12]; 5200 nM in data set [13]; 2200 nM in data set [14]; 2940 nM in [15]; 8440 nM in data set [16]. Also, the Ratio IC50 in [3] came out at 233. Moreover, in data set [7], the Papp at 5 h came to 7 ×10⁻⁶ cm/s. Besides, the Papp A→B at 1.5 h, 10 µM in data set [8] came to 4.8 ×10⁻⁶ cm/s. Moreover, the Papp B→A at 1.5 h, 10 µM in [9] came to 6.9 ×10⁻⁶ cm/s. Also, the efflux ratio in [10] worked out at 1.4.
Regarding `COc1ncc(-c2cc3c(-c4ccncc4)ncnc3s2)cc1NS(=O)(=O)c1ccc(F)cc1F`, the IC50 in data set [1] was 2.07 nM; in [2], 218 nM; in data set [4], 22.5 nM; in data set [5], 13.3 nM; in [6], 21.1 nM; in data set [17], 84.6 nM. Also, the IC50 in data set [11] amounted to 4400 nM; in data set [12], 660 nM; in [13] it was 3740 nM; in data set [14] it was 1070 nM; in data set [15], 420 nM; in data set [16] it was 3180 nM. The Ratio IC50 in data set [3] was determined as 105. The Papp at 5 h in data set [7] turned out to be 8 ×10⁻⁶ cm/s. Further, the Papp A→B at 1.5 h, 10 µM in data set [8] was 5.6 ×10⁻⁶ cm/s. In addition, the Papp B→A at 1.5 h, 10 µM in data set [9] stood at 4.5 ×10⁻⁶ cm/s. In addition, the efflux ratio in data set [10] came to 0.8.
In the case of `O=S(=O)(Nc1cc(-c2cc3c(-c4ccncc4)ncnc3s2)cnc1Cl)c1ccc(Cl)s1`, the IC50 in [1] was determined as 0.15 nM; in data set [2] it was 25.8 nM. Besides, the Ratio IC50 in [3] was 172.
In the case of `COc1ncc(-c2cc3c(-c4ccncc4)ccnc3cn2)cc1NS(=O)(=O)c1ccc(F)cc1F`, the IC50 in data set [1] was 1.02 nM; in data set [2], 3.04 nM. Further, the Ratio IC50 in data set [3] was found to be 3.
In the case of `COc1ncc(-c2cc3c(-c4ccncc4)ncnc3s2)cc1NS(=O)(=O)c1ccc(C(F)(F)F)cc1`, in [1], the IC50 worked out at 17 nM.
Still for that read-out and setting: next, `COc1ncc(-c2cc3c(-c4ccncc4)ncnc3s2)cc1F`: above 2500 nM.
In the case of `O=S(=O)(Nc1cc(-c2cc3c(-c4ccncc4)ncnc3s2)cnc1Cl)c1ccc(F)cc1`, the IC50 was found to be 0.3 nM in data set [1] and 43.7 nM in data set [2]. Besides, the Ratio IC50 in data set [3] came out at 146.
The corresponding values for `COc1ncc(-c2ccc3nncc(-c4ccncc4)c3c2)cc1NS(=O)(=O)c1ccc(F)cc1F` are 0.27 nM, 21.6 nM and 80.
For the compound `COc1ncc(-c2cc3c(-c4ccncc4)ncnc3s2)cc1NS(=O)(=O)c1ccc(C#N)cc1`, the IC50 in data set [1] turned out to be 3.6 nM; in [2], 363 nM. Moreover, the Ratio IC50 in data set [3] was determined as 100.
Regarding `COc1ncc(-c2sc3ncnc(-c4ccncc4)c3c2C)cc1NS(=O)(=O)c1ccc(F)cc1F`, inhibition in data set [1] was half-maximal at 72.3 nM (IC50).
The same measure, in the same setting: next, `COc1ncc(-c2cc3c(-c4ccncc4)ncnc3s2)cc1NS(C)(=O)=O`: 43.1 nM.
The compound `COc1ccc(-c2cc3c(-c4ccncc4)ncnc3s2)cn1` yielded an IC50 in [1] of 1230 nM.
For `COc1ncc(-c2ccc3nccc(-c4ccncc4)c3c2)cc1NS(=O)(=O)c1ccc(F)cc1F`, the IC50 is 0.1 nM in data set [1] and 0.75 nM in [2]. Moreover, in data set [3], the Ratio IC50 was found to be 7.5.
In the case of `COc1ncc(-c2cnc3nc(N)nc(-c4ccncc4)c3c2)cc1NS(=O)(=O)c1ccc(F)cc1F`, the Ratio IC50 in data set [3] turned out to be 0.52.
On to `COc1ncc(-c2cnc3nccc(-c4ccncc4)c3c2)cc1NS(=O)(=O)c1ccc(F)cc1F`, for which the results for the half-inhibitory concentration (IC50) in data set [1] and in [2] were 34.7 nM and 66.7 nM, respectively. For the same compound, in data set [3], the Ratio IC50 was found to be 1.9.
The matching figures for `COc1ncc(-c2cnc3ncnc(-c4ccncc4)c3c2)cc1NS(=O)(=O)c1ccc(F)cc1F`: 51.7 nM, 62.3 nM and 1.2.
In the case of `COc1ncc(-c2ccc3nc(N)nc(-c4ccncc4)c3c2)cc1NS(=O)(=O)c1ccc(F)cc1F`, the IC50 in [1] was found to be 0.07 nM; in data set [2], 0.29 nM. Further, in data set [3], the Ratio IC50 was determined as 4.1.
Compound `COc1ncc(-c2cc3c(-c4ccncc4)ncnc3s2)cn1` gave an IC50 in [1] of 3490 nM.
Turning to `COc1ncc(-c2cc3c(-c4ccncc4)ncnc3s2)cc1NS(=O)(=O)c1ccc(Cl)s1`, the IC50 in data set [1] is 1.3 nM; in [2] it was 67.9 nM. In data set [3], the Ratio IC50 turned out to be 52.
Consider `COc1ncc(-c2ccc3ncnc(-c4ccncc4)c3c2)cc1NS(=O)(=O)c1ccc(F)cc1F`, for which the IC50 was found to be 0.095 nM in data set [1] and 0.2 nM in data set [2]. Besides, the Ratio IC50 in data set [3] was found to be 2.1.
Turning to `Cc1ncc(-c2cc3c(-c4ccncc4)ncnc3s2)cc1NS(=O)(=O)c1ccc(F)cc1F`, the IC50 in [1] is 1.7 nM; in data set [2] it was 345 nM. The Ratio IC50 in data set [3] amounted to 203.

The values above are taken from ChEMBL document CHEMBL3576869 (ACS Med Chem Lett, 2015).
